Experimental data: ChEMBL document CHEMBL5338787, “Discovery of Novel Bruton's Tyrosine Kinase PROTACs with Enhanced Selectivity and Cellular Efficacy” (J Med Chem, 2023)
pIC50, pKd: −log10 of the molar value. Active and inactive are the calls of the source. The rule behind the calls is not given here.

How the values were obtained:
[1] = target: T1, Protein cereblon/Tyrosine-protein kinase BTK (Homo sapiens, UniProt Q06187+Q96SW2); test: PROTAC activity at BTK/CRBN protein protein interaction in human JeKo-1 cell assessed as degradation of BTK incubated for 17 hrs measured by Western blot analysis relative to control; assay type: cell-based
Procedure, shortened: (§1)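 Ramos or JeKo-1 cells (2 × 10^6 per well) were exposed for 17 h to 3000–0.15 nM PROTAC in 3-fold steps. Cells were lysed and analysed by western blot, with BTK normalised to β-actin. DC50 and Dmax come from the dose-response; DC50 is the mean ± SD of two independent experiments.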
Target sequence in this assay (Q06187 2-659 limits assumed): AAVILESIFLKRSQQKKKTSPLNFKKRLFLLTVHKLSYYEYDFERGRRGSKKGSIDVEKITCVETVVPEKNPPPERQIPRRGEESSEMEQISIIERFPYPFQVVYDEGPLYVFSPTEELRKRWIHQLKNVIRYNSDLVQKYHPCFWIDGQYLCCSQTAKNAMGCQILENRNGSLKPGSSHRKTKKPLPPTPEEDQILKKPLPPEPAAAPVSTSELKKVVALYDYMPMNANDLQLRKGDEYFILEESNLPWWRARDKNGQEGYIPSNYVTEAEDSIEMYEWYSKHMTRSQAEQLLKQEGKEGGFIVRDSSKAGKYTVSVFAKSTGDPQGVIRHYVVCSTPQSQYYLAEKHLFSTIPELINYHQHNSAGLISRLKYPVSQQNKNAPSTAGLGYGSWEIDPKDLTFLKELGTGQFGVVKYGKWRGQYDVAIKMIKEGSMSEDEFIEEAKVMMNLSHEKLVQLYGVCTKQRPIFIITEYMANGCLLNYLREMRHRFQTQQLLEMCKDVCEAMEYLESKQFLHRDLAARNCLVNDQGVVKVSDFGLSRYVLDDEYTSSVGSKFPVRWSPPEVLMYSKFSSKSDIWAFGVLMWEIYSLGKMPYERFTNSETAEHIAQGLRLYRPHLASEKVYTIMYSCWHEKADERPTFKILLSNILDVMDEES
Target sequence in this assay (Q96SW2 whole entry partner): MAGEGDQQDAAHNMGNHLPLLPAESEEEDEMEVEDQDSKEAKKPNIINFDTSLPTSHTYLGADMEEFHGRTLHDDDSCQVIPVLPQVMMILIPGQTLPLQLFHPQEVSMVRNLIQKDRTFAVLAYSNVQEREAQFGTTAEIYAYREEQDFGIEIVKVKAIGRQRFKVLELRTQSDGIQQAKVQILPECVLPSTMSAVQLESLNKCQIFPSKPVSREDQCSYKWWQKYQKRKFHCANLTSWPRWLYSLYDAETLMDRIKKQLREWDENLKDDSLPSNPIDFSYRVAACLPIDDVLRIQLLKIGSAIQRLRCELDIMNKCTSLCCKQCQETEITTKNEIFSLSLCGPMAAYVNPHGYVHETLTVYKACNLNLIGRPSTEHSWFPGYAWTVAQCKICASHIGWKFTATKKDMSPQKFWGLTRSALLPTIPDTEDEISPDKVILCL

[2] = target: T2, Tyrosine-protein kinase BTK (Homo sapiens, UniProt Q06187); test: Potency index, ratio of test compound Kd to GDC-0853 Kd for full length BTK (unknown origin)
T2 sequence (Q06187 whole entry): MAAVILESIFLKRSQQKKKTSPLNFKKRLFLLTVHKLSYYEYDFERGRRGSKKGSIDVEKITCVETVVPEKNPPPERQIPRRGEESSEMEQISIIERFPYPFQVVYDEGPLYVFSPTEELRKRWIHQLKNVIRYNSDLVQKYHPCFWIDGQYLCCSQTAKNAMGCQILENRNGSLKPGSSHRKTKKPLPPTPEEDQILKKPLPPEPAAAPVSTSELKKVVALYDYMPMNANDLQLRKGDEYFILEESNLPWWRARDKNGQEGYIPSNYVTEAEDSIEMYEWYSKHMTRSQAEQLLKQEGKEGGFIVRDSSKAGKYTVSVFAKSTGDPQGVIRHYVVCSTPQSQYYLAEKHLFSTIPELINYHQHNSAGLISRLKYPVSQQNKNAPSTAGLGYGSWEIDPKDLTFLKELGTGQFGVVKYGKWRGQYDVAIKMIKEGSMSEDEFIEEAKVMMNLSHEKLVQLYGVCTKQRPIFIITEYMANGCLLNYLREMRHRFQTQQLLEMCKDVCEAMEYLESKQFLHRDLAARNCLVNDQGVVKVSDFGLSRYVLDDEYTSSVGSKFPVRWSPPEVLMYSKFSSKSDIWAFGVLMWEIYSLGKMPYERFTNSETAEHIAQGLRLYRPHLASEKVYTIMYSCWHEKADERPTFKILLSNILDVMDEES

[3] = target: T1, Protein cereblon/Tyrosine-protein kinase BTK; test: PROTAC activity at BTK/CRBN protein protein interaction in human JeKo-1 cell assessed as degradation of BTK incubated for 17 hrs measured by Western blot analysis; assay type: cell-based; procedure, shortened: as §1
Target sequence in this assay (Q06187 whole entry): as above
Target sequence in this assay (Q96SW2 whole entry): as the sequence (Q96SW2 whole entry partner) above

[4] = target: T2, Tyrosine-protein kinase BTK; test: Binding affinity to full length BTK (unknown origin) assessed as dissociation constant measured at 37 degree C by TR-FRET assay
[5] = target: T2, Tyrosine-protein kinase BTK; test: Inhibition of BTK in HEK293 cells using NanoGlo substrate incubated for 2 hrs by NanoBRET assay; assay type: cell-based
[6] = target: T1, Protein cereblon/Tyrosine-protein kinase BTK; test: PROTAC activity at BTK/CRBN protein protein interaction in human Ramos cell assessed as degradation of BTK incubated for 17 hrs measured by Western blot analysis relative to control; assay type: cell-based; procedure, shortened: as §1
Target sequence in this assay (Q06187 2-659 limits assumed): as the sequence (Q06187 2-659 limits assumed) above
Target sequence in this assay (Q96SW2 whole entry partner): as the sequence (Q96SW2 whole entry partner) above

[7] = target: T1, Protein cereblon/Tyrosine-protein kinase BTK; test: PROTAC activity at Halo-tagged CRBN/NanoLuc fusion tagged BTK transfected in HEK293 cells assessed as degradation of BTK by measuring ternary complex formation using NanoGlo substrate preincubated with proteasome inhibitor MG-132 for 30 mins followed by compound and substrate addition incubated for 2.5 hrs measured by NANOBRET assay relative to 4-((2-((S)-4-(6-((2'-(7,7-Dimethyl-1-oxo-1,3,4,6,7,8-hexahydro-2H-cyclopenta[4,5]pyrrolo[1,2-a]pyrazin-2-yl)-3'-(hydroxymethyl)-1-methyl-6-oxo-1,6-dihydro-[3,4'-bipyridin]-5-yl)amino)pyridin-3-yl)-3-methylpiperazin-1-yl)-2-oxoethyl)amino)-2-(2,6-dioxopiperidin-3-yl)isoindoline-1,3-dione; assay type: cell-based; set-up: scale not given: the % may be the effect or the level left
Target sequence in this assay (Q06187 2-659 limits assumed): as the sequence (Q06187 2-659 limits assumed) above
Target sequence in this assay (Q96SW2 whole entry partner): as the sequence (Q96SW2 whole entry partner) above

[8] = target: T1, Protein cereblon/Tyrosine-protein kinase BTK; test: PROTAC activity at BTK/CRBN protein protein interaction in human Ramos cell assessed as degradation of BTK incubated for 17 hrs measured by Western blot analysis; assay type: cell-based; procedure, shortened: as §1
Target sequence in this assay (Q06187 whole entry): as the sequence (Q06187 whole entry) above
Target sequence in this assay (Q96SW2 whole entry): as the sequence (Q96SW2 whole entry partner) above

[9] = target: Protein cereblon (Homo sapiens, UniProt Q96SW2); test: Inhibition of CRBN in HEK293 cells using NanoGlo substrate incubated for 2 hrs by NanoBRET assay; assay type: cell-based
Sequence of Protein cereblon (Q96SW2 whole entry): as the sequence (Q96SW2 whole entry partner) above

[10] = system: MINO; test: Induction of apoptosis in human MINO cells at 0.15 to 3000 nM for 48 hrs by Annexin-V/propidium iodide staining based flow cytometric analysis; assay type: functional, cell-based; conditions: dose 0.15-3000 nM
Procedure, shortened: (§2)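 Cells plated at 2 × 10^6 per well and treated 48 h at 3,000–0.15 nM (3-fold dilutions) or 1% DMSO. Harvested, washed in cold PBS, stained with Annexin V Alexa Fluor 488/propidium iodide, analysed by flow cytometry for % live, apoptotic and necrotic cells. Mean of two independent experiments.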

[11] = Cytotoxicity against human MINO cells incubated for 48 hrs by celltitre glo 2.0 assay; assay type: functional, cell-based
[12] = system: TMD8; test: Induction of apoptosis in human TMD8 cells measured after 48 hrs by Annexin-V/propidium iodide staining based flow cytometric analysis; assay type: functional, cell-based; conditions: dose 0.15-3000 nM; procedure, shortened: as §2
[13] = system: TMD8; test: Cytotoxicity against human TMD8 cells incubated for 48 hrs by celltitre glo 2.0 assay; assay type: functional, cell-based; conditions: TMD8, 48 h

`C[C@H]1CN(C(=O)CCCCCCCCCCCNc2cccc3c2C(=O)N(C2CCC(=O)NC2=O)C3=O)CCN1c1ccc(Nc2cc(-c3ccnc(N4CCn5c(cc6c5CC(C)(C)C6)C4=O)c3CO)cn(C)c2=O)nc1` (some centres undefined) gave an Emax [1] of 89.8%, a Ratio [2] of 300 and a DC50 [3] of 348 nM. For the same molecule, the pKd [4] was 6.97, the pIC50 [5] was 5.49 and the Emax [6] was 89%. It also gave an Activity [7] of 75%, a DC50 [8] of 113 nM and a pIC50 [9] of 5.30.

`C[C@H]1CN(C(=O)c2cccc3c2C(=O)N(C2CCC(=O)NC2=O)C3=O)CCN1c1ccc(Nc2cc(-c3ccnc(N4CCn5c(cc6c5CC(C)(C)C6)C4=O)c3CO)cn(C)c2=O)nc1` (some centres undefined) showed an Emax [1] of 30%, a Ratio [2] of 3 and a DC50 [3] greater than 3000 nM. The pKd [4] was 9.07, the pIC50 [5] was 6.49 and the Emax [6] was 30.1%. The Activity [7] was 0%, the DC50 [8] was greater than 3000 nM and the pIC50 [9] was 5.15.

With `C[C@H]1CN(C(=O)CNc2ccc3c(c2)C(=O)N(C2CCC(=O)NC2=O)C3=O)CCN1c1ccc(Nc2cc(-c3ccnc(N4CCn5c(cc6c5CC(C)(C)C6)C4=O)c3CO)cn(C)c2=O)nc1` (some centres undefined) the Emax [1] was 97.6%, the DC50 [3] was 0.8 nM and the Emax [6] was 97.3%. It also gave a DC50 [8] of 0.9 nM.

`C[C@H]1CN(C(=O)CCOCCOCCNc2cccc3c2C(=O)N(C2CCC(=O)NC2=O)C3=O)CCN1c1ccc(Nc2cc(-c3ccnc(N4CCn5c(cc6c5CC(C)(C)C6)C4=O)c3CO)cn(C)c2=O)nc1` (some centres undefined) showed an Emax [1] of 95.1%, a DC50 [3] of 4.1 nM and an Emax [6] of 96.1%. The DC50 [8] was 1.3 nM.

For `C[C@H]1CN(C(=O)CNc2cccc3c2CN(C2CCC(=O)NC2=O)C3=O)CCN1c1ccc(Nc2cc(-c3ccnc(N4CCn5c(cc6c5CC(C)(C)C6)C4=O)c3CO)cn(C)c2=O)nc1` (some centres undefined), the Emax [1] was 89.2%, the DC50 [3] was 4.6 nM and the Emax [6] was 89.8%. The DC50 [8] was 3.6 nM.

In the case of `C[C@H]1CN(C2COC2)CCN1c1ccc(Nc2cc(-c3ccnc(N4CCn5c(cc6c5CC(C)(C)C6)C4=O)c3CO)cn(C)c2=O)nc1` [FENEBRUTINIB], the Activity [10] was “inactive”, the pIC50 [11] was 8.11 and the Activity [12] was “Dose-Dependent Effect”.

In the case of `Nc1ncnc2c1c(-c1ccc(Oc3ccccc3)cc1)nn2C1CCN(CCOCCOCC(=O)Nc2ccc3c(c2)C(=O)N(C2CCC(=O)NC2=O)C3=O)CC1` (centres undefined), the pIC50 [11] was 7.00 and the pIC50 [13] was 7.92.

For `C[C@H]1CN(C(=O)CCCCCCOCCOCC(=O)Nc2cccc3c2C(=O)N(C2CCC(=O)NC2=O)C3=O)CCN1c1ccc(Nc2cc(-c3ccnc(N4CCn5c(cc6c5CC(C)(C)C6)C4=O)c3CO)cn(C)c2=O)nc1` (some centres undefined), the Emax [1] was 97.7%, the Emax [6] was 97.1% and the DC50 [8] was 6.6 nM.

In the case of `Cn1cc(-c2ccnc(N3CCn4c(cc5c4CC(C)(C)C5)C3=O)c2CO)cc(Nc2ccc(N3CCN(C(=O)CCCCCCNc4cccc5c4C(=O)N(C4CCC(=O)NC4=O)C5=O)CC3)cn2)c1=O` (centres undefined), the Emax [1] was 98%, the DC50 [3] was 3.5 nM and the Emax [6] was 96.9%. It also gave a DC50 [8] of 2 nM.

In the case of `Cc1c(NC(=O)c2ccc(C(C)(C)C)cc2)cccc1-c1cn(C)c(=O)c(Nc2ccc(C(=O)N3CCN(CCCCCCNC(=O)CNc4cccc5c4C(=O)N(C4CCC(=O)NC4=O)C5=O)CC3)cc2)n1` (centres undefined), the pIC50 [11] was 7.96 and the pIC50 [13] was 8.29.
